Assay results taken from ChEMBL document CHEMBL4480411, “Discovery of Second Generation RORγ Inhibitors Composed of an Azole Scaffold” (J Med Chem, 2019).

What was measured:
[1] = biological target: T1, Nuclear receptor ROR-gamma (Homo sapiens, UniProt P51449); test: Inhibition of human GAL4-fused RORgamma LBD transcriptional activity expressed in CHOK1 cells after 2 days by luciferase reporter gene assay; assay type: cell-based
T1 sequence (P51449 whole entry): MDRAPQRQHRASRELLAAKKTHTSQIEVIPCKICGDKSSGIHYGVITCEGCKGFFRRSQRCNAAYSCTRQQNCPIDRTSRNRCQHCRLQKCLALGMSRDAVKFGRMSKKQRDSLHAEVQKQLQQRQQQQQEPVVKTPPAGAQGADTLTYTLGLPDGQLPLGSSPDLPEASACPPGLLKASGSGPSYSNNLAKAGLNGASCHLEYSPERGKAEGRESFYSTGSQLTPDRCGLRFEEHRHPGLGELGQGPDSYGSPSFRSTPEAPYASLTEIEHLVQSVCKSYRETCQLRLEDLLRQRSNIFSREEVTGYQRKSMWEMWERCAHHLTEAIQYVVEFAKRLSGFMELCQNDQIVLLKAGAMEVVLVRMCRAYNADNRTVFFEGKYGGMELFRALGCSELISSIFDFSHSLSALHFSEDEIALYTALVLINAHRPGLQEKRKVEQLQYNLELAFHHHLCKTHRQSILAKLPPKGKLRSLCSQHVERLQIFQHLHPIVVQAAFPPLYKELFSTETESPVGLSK

[2] = Stability in human liver microsomes assessed as compound remaining after 60 mins; assay type: ADME, Microsome; conditions: read-out: Stability
In short: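 Human liver microsomes incubated with compound for 60 minutes; value reported as % of compound remaining.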

[3] = Lipophilicity, log D of the compound; assay type: physicochemical; conditions: octanol/water
[4] = Apparent permeability in human Caco2 cells; assay type: ADME, cell-based; conditions: Caco-2

SMILES	EC50 [1] [nM]	remaining at 1 h [2] [%]	logD [3]	Papp [4] [×10⁻⁶ cm/s]
Cc1ccc(NC(=O)CC(CCC(=O)O)c2nnc(CCCC(C)C)n2C2CC2)c(C)c1 (racemic)	> 20000	91	2.9	0.2
Cc1ccc(NC(=O)CC(CCC(N)=O)c2nnc(CCCC(C)C)n2C2CC2)c(C)c1 (racemic)	16000	44	3.4	0.8
CC(=O)NCCC(CC(=O)Nc1ccc(C)cc1C)c1nnc(CCCC(C)C)n1C1CC1 (racemic)	11000	39	3.5	1.3
CC(=O)N1C[C@H](C(=O)Nc2ccc(C)cc2C)[C@@H](c2nnc([C@H]3C[C@@H](CC(C)C)C3)n2C2CC2)C1	–	61	4.3	20
Cc1ccc(NC(=O)CCc2nnc(CCCC(C)C)n2C2CC2)c(C)c1	–	27	3.9	36
Cc1ccc(NC(=O)CC(CCN(C)C)c2nnc(CCCC(C)C)n2C2CC2)c(C)c1 (racemic)	19000	85	3.3	0.8
Cc1ccc(NC(=O)CC(CCC(=O)N(C)C)c2nnc(CCCC(C)C)n2C2CC2)c(C)c1 (racemic)	2700	45	3.8	7
CNC(=O)CCC(CC(=O)Nc1ccc(C)cc1C)c1nnc(CCCC(C)C)n1C1CC1 (racemic)	6400	65	3.5	1.5
CCN(c1ccc(C(O)(C(F)(F)F)C(F)(F)F)cc1)S(=O)(=O)c1ccc([N+](=O)[O-])cc1	190	–	–	–
Cc1ccc(NC(=O)CC(CCO)c2nnc(CCCC(C)C)n2C2CC2)c(C)c1 (racemic)	440	21	3.5	11
Cc1ccc(NC(=O)CC(CCN)c2nnc(CCCC(C)C)n2C2CC2)c(C)c1 (racemic)	> 20000	88	3.1	0.2

Other lines, results leading:

EC50 [1] [nM]	remaining at 1 h [2] [%]	logD [3]	Papp [4] [×10⁻⁶ cm/s]	SMILES
660	75	3.7	32	Cc1ccc(NC(=O)C[C@H](CCC(=O)[O-])c2noc(-c3ncc(CC(C)C)o3)c2C2CC2)c(Cl)c1.[Na+]
7	84	4.2	–	Cc1ccc(NC(=O)C[C@H](CCC(=O)O)c2noc(-c3cc(CC(C)(C)C)on3)c2C2CC2)c(Cl)c1
17	54	3.8	34	Cc1ccc(NC(=O)C[C@H](CCC(=O)[O-])c2noc(-c3cnc(CC(C)C)s3)c2C2CC2)c(Cl)c1.[Na+]
7	107	4.2	–	CC(C)(C)C(F)(F)c1cc(-c2onc([C@@H](CCC(=O)O)CC(=O)Nc3ccc(Cl)cc3F)c2C2CC2)no1
120	82	4	28	Cc1ccc(NC(=O)C[C@H](CCC(=O)[O-])c2noc(-c3ncc(CC(C)C)s3)c2C2CC2)c(Cl)c1.[Na+]
12	54	3.8	28	Cc1ccc(NC(=O)C[C@H](CCC(=O)[O-])c2noc(-c3cc(CC(C)C)no3)c2C2CC2)c(Cl)c1.[Na+]
44	80	4.8	16	Cc1ccc(NC(=O)C[C@H](CCC(=O)O)c2noc(-c3ccc(CC(C)C)cc3)c2C2CC2)c(Cl)c1
7	74	4	–	Cc1ccc(NC(=O)C[C@H](CCC(=O)O)c2noc(-c3cc(C(F)(F)C(C)C)on3)c2C2CC2)c(Cl)c1
56	78	3.4	10	Cc1ccc(NC(=O)C[C@H](CCC(=O)[O-])c2noc(-c3nnc(CC(C)C)s3)c2C2CC2)c(Cl)c1.[Na+]
8	79	4.3	–	Cc1ccc(NC(=O)C[C@H](CCC(=O)O)c2noc(-c3cc(CCC(C)C)on3)c2C2CC2)c(Cl)c1
6	77	4.3	–	Cc1ccc(NC(=O)C[C@H](CCC(=O)O)c2noc(-c3cc(C(F)(F)C(C)(C)C)on3)c2C2CC2)c(Cl)c1
62	90	3.6	25	Cc1ccc(NC(=O)C[C@H](CCC(=O)[O-])c2noc(-c3noc(CC(C)C)n3)c2C2CC2)c(Cl)c1.[Na+]
14	74	3.9	36	Cc1ccc(NC(=O)C[C@H](CCC(=O)[O-])c2noc(-c3cc(CC(C)C)on3)c2C2CC2)c(Cl)c1.[Na+]
8	78	4.4	–	Cc1ccc(NC(=O)C[C@H](CCC(=O)O)c2noc(-c3cc(C(F)(F)CC(C)C)on3)c2C2CC2)c(Cl)c1
6	90	4	–	CC(C)(C)C(F)(F)c1cc(-c2onc([C@@H](CCC(=O)O)CC(=O)Nc3ccc(F)cc3Cl)c2C2CC2)no1
3800	82	3.8	34	Cc1ccc(NC(=O)C[C@H](CCC(=O)[O-])c2noc(-c3csc(CC(C)C)n3)c2C2CC2)c(Cl)c1.[Na+]
